Experimental data taken from paper PMC4784694 (Molecular cancer therapeutics, 2015).

Experiments:
[1] = system: breast cancer cells; conditions: Supplemental Figure 3B; others and own data
[2] = system: MDA-MB-231 tumors; assay type: in vivo, NSG mice; conditions: eribulin 0.1 mg/kg i.v.; POL5551 20 mg/kg s.c. b.i.d.; Figure 5A–C
[3] = system: MDA-MB-231 tumors; test: Eribulin dose ranging in mice bearing MDA-MB-231 tumors; assay type: in vivo
Procedure, shortened: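 Female NSG mice, 6–8 weeks old, were inoculated with 5×10⁵ MDA-MB-231 cells in Matrigel into the #9 mammary fat pad to form orthotopic tumours. Eribulin was diluted in saline and given i.v. once a week, at 0.1 mg/kg for primary fat-pad therapy. Vehicle controls received saline. Weight change is reported as mean and range.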

SMILES	SDF-1 mediated migration of breast cancer cells [1]	Primary MFP tumor growth [2]	Primary breast tumor reduction ([3]; eribulin 0.1 mg/kg single-agent, Supplemental Figure 5F)	Mice survival ([3]; eribulin dose ranging, Supplemental Figure 5D)	Treatment associated weight loss ([3]; high dose of eribulin (>0.5 mg/kg), Supplemental Figure 5E)
c1cc(CN2CCCNCCNCCCNCC2)ccc1CN1CCCNCCNCCCNCC1 [AMD3100]	can block SDF-1 mediated migration of breast cancer cells	–	–	–	–
C=C1C[C@@H]2CC[C@@]34C[C@H]5O[C@H]6[C@@H](O3)[C@H]3O[C@H](CC[C@@H]3O[C@H]6[C@H]5O4)CC(=O)C[C@@H]3[C@@H](OC)[C@@H](C[C@H](O)CN)O[C@H]3C[C@H]3O[C@@H](CC[C@@H]1O2)C[C@@H](C)C3=C [eribulin, Eribulin]	–	decreased primary tumor growth rate	50%	prolonged mice survival in a dose-dependent manner	greater treatment associated weight loss
